Screening data: PubChem BioAssay, several laboratories
STAT3 blocker: reduces IL-6 driven STAT3 reporter signal; U3A cells, IL-6 STAT3-luciferase reporter, luminescence; host cell line lacks STAT1; inhibition, % at 5.5 µM; 190,000 compounds, 0.89% hits; AID 862;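 active means inhibition above the mean inhibition across all screened compounds plus 3 SD, cut at about 44% in these data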
HSV augment: increases HSV replication in cells | HSV replication augmentation in cells, fold increase | maximum fold increase | 220,000 compounds, 0.005% hits | AID 1956; in the data active means maximum fold increase above about 1.5; inconclusive means no clear call, values can overlap the other calls; tested in PC3 cells
STAT1 inh: inhibitors of IFN-gamma induced STAT1 signaling; NIH 3T3 STAT1-luciferase reporter, luminescence; inhibition, % at 5.5 µM; 200,000 compounds, 0.35% hits; AID 920;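 active means inhibition above a set limit, the mean inhibition across all tested compounds plus 3 SD, cut at about 34% in these data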
STAT3 act: activators of IL-6 induced STAT3 signaling; U3A cells, IL-6 STAT3-luciferase reporter, luminescence; 100% = signal with IL-6 EC80 alone; AID 871; activation (% of control), % at 5.6 µM; 190,000 compounds, 0.91% hits;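 active means activation above the screen-wide mean of compound activation plus 3 SD, cut at about 130% in these data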
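Test system: Human STAT1-deficient U3A cells with stable STAT3-luciferase reporter | Also added: Interleukin-6, 33 ng/mL | Timing: Compound pre-incubation 1 h before IL-6, then 6 h stimulation at 37 °C | Technique: Luciferase reporter luminescence | Read-out: Percent of IL-6-only median luminescence | Benchmarks: IL-6-only wells as 100% reference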
KCC2 mod: modulates chloride dependent transport by human KCC2; Q9H2X9; B-score of Tl+ flux slope (higher = more flux/activation; lower = inhibition) at 10 µM; 190,000 compounds, 2.2% hits; KCC2 cells, thallium flux FluoZin-2 fluorescence;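 active means thallium flux slope and its plate-corrected score both differing from the plate sample mean at a set confidence after two filtering rounds, in either direction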;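 further: slope of fluorescence scaled to starting intensity during 10 to 20 s after thallium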
Target sequence (Q9H2X9 whole entry, looked up): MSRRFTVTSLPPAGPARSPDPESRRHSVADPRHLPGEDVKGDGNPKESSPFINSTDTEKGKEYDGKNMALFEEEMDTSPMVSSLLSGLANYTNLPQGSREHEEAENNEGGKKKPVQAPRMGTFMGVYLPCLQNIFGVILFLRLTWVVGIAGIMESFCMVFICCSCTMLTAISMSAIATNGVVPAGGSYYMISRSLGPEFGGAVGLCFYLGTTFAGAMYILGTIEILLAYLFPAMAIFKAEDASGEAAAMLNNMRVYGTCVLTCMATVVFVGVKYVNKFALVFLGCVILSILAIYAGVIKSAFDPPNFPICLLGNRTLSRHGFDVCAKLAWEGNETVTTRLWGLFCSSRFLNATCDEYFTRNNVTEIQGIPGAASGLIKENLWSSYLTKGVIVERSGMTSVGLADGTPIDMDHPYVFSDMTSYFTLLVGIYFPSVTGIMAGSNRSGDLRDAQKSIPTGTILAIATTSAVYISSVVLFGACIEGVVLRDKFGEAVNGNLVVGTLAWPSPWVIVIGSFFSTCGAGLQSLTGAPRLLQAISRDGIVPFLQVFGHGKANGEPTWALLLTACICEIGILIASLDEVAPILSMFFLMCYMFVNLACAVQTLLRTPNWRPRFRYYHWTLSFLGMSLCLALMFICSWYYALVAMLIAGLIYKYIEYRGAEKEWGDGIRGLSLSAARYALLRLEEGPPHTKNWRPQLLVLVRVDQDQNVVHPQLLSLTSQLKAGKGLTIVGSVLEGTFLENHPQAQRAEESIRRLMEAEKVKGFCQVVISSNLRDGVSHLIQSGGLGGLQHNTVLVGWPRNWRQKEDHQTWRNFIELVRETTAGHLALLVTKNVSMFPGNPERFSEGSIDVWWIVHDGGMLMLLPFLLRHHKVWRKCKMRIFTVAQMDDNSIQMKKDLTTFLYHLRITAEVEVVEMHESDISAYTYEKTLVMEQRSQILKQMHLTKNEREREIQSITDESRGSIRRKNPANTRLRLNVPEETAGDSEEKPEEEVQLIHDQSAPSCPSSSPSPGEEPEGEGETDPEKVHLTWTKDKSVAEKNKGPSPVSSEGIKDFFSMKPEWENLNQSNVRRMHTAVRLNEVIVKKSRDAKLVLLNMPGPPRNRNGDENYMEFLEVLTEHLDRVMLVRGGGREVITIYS
STAT1 act: activators of IFN-gamma induced STAT1 signaling; 200,000 compounds, 2.6% hits; NIH 3T3 STAT1-luciferase reporter, luminescence; 100% = IFN-gamma alone, no compound; activation (% of control), % at 5.5 µM;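 active means activation above the screen-wide mean activation plus 3 SD, cut at about 130% in these data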
Of the large screens only hits and unclear results are named; the others gave an inactive call. This is a sample that favours compounds with a hit; in the whole collection about 5.5% have one here.

Cc1cccc(-c2nnc(-c3ccc(N)cc3)o2)c1	STAT1 act 147
O=[N+]([O-])c1ccccc1NCCOc1ccccc1	STAT1 act 129.4
N#CCSc1ncnc2sc3c(c12)CCC3	none
O=[N+]([O-])c1cc(Cl)ccc1-c1nc(-c2ccncc2)no1	none
c1coc(-c2nc3c4c5c(sc4ncn3n2)CCCC5)c1	none
O=C(COc1ccccc1[N+](=O)[O-])N(Cc1ccccc1)c1ccccn1	none
OCc1cc(C(O)CNCCCCCCOCCCCc2ccccc2)ccc1O (stereo unspecified)	KCC2 mod -3 (no result: STAT3 blocker, STAT1 inh, STAT3 act, STAT1 act)
O=C(NC1CCCCC1)c1cc2nc3c(c(C(F)(F)F)n2n1)CCCC3	STAT1 act 130
O=C(NC(=S)Nc1ccc2c(c1)OCO2)c1ccccc1	STAT1 act 145.6 (no result: KCC2 mod)
O=C(Cn1cnc2ccccc21)NCc1ccccc1	none
CCCn1c(=O)c2ccccc2n2c(SCc3nc4ccccc4s3)nnc12	none (no result: KCC2 mod)
CN1CCN(S(=O)(=O)c2ccc(NC(=S)NC(=O)C(C)(C)C)cc2)CC1	none
O=C(Nc1ccc2c(c1)C(=O)NC2=O)c1ccc(Cl)s1	none (no result: STAT3 blocker, HSV augment, STAT3 act)
N#C/C(=C\c1ccc(Cl)c([N+](=O)[O-])c1)c1ccccn1	none
O=C(COc1ncnc2ccccc12)c1ccc2c(c1)OCCO2	STAT1 act 142 (no result: KCC2 mod)
CCC(=O)N1N=C(c2ccc(Cl)cc2)CC1c1ccco1 (stereo unspecified)	none (no result: STAT3 blocker, STAT1 inh, STAT3 act, STAT1 act)
O=C(/C=C/c1ccco1)Nc1ccc(C(=O)N2CCOCC2)cc1	none
CC(C)Cc1cc(C(=O)Nc2ccc3c(c2)OCO3)no1	STAT1 act 132
O=C(Nc1nnc(-c2ccccc2)o1)c1ccc(Cl)cc1	KCC2 mod 64
c1ccc2nc(-c3nc4ccccc4o3)ccc2c1	STAT3 blocker 80.3, STAT1 inh 38.0
O=C(Nc1ccc(-c2cn3ccccc3n2)cc1)c1cccs1	STAT1 act 134
CNC(=S)N/N=C/c1ccc(OCC(=O)Nc2c(C)cc(C)cc2C)c(OC)c1	none
O=C1CC(NN2CCCCC2)C(=O)N1c1ccccc1 (stereo unspecified)	none
O=C(Cn1cnc([N+](=O)[O-])n1)NCc1ccccc1	none (no result: HSV augment, KCC2 mod)
Cc1cccc(NC(=O)Cc2noc3ccccc23)c1C	none
Cc1ccc(-n2ncc3c(SCc4ccccc4)ncnc32)cc1	KCC2 mod 22.3
CCCCOC(=O)c1nc[nH]c1C(=O)OCCCC	none
Cn1c(NC(=O)CCc2ccccc2)cc(=O)n(C)c1=O	STAT1 act 138
CC(=O)c1sc(NC(=O)c2ccccc2)nc1-c1ccccc1	STAT1 act 150
Brc1cccc(-c2nnc(-c3ccccc3)o2)c1	STAT1 act 132
CCN(CC(=O)NCc1cccs1)C(=O)c1cccc(S(=O)(=O)N2CCc3ccccc32)c1	none
Cc1ccc(C(=O)CC(=O)COc2ccc(Cl)cc2C)cc1	KCC2 mod 17
C#Cc1ccc([C@@H]2C=C(C(=O)N3CCN(Cc4ccccc4)CC3)O[C@H](OCC)[C@H]2CCCO)cc1	KCC2 mod -3.8 (no result: STAT3 blocker, STAT3 act)
COc1ccc(C(=O)N2CCCC(CCC(=O)NCc3ccc(F)c(F)c3)C2)o1 (stereo unspecified)	none
N#C/C(=N\Nc1ccccc1F)C(=N)N1CCCCC1	STAT1 act 148.1
O=C(Nc1ccccc1)c1ccc(-c2ccc(F)cc2)s1	STAT1 act 143
CNC(=O)c1ccc(-c2ccc(F)cc2)s1	none
O=C(CCN1C(=O)c2ccccc2C1=O)Nc1ccc(-c2nc3ccccc3s2)cc1	STAT1 act 142
Cc1ccc(NC(=O)CSc2nnc(-c3cccnc3)s2)cc1	none
Cc1ccc(C)c(/C(O)=C2\C(=O)C(=O)N(CCCN3CCOCC3)C2c2cccnc2)c1 (stereo unspecified)	none
Cc1cc(C(=O)O)ccc1-c1ccc(/C=C2\NC(=O)N(Cc3ccccc3Cl)C2=O)o1	none
S=C(NCc1ccccc1)NCc1ccccc1	none
Cc1ccc(/C=N/c2sc3c(c2C#N)CCCCC3)o1	STAT1 act 139 (no result: KCC2 mod)
O=C(NC1=NCCS1)c1ccc(Br)s1	STAT1 act 138
CCN(CC)S(=O)(=O)c1cccc(NC(=O)CCSc2ccc(Cl)cc2)c1	none
Cc1nnsc1NC(=O)OCc1ccc(C(C)(C)C)cc1	STAT3 blocker 65 (no result: KCC2 mod)
CCN(CC)CCN1C(=O)c2oc3ccccc3c(=O)c2C1c1ccccc1 (stereo unspecified)	none (no result: KCC2 mod)
O=C(Nc1nnc(-c2ccc(Cl)cc2)o1)c1cccc(N2C(=O)CCC2=O)c1	KCC2 mod 17
O=C(Nc1ccc(N2CCOCC2)cc1N1CCOCC1)c1cccs1	none (no result: KCC2 mod)
CC(=O)NC(CC(=O)N(C)Cc1cccc(Cl)c1Cl)c1ccccc1 (stereo unspecified)	none
COc1ncnc2c1oc1ccccc12	STAT1 act 146
O=C(N/N=C/c1ccccn1)c1cccc([N+](=O)[O-])c1	none (no result: KCC2 mod)
Cc1c(NC2(C#N)CCCC2)c(=O)n(-c2ccccc2)n1C	none
O=C1CC(c2ccccc2)=Nc2ccccc2N1	none
O=c1cc(-c2cccs2)oc2ccc(Cl)cc12	STAT1 act 147
O=C(NC(Cc1c[nH]c2ccccc12)C(=O)O)c1ccc(Br)cc1 (stereo unspecified)	none
CSc1ccc(/C=C/c2ccc3cccc(O)c3n2)cc1	none
Cc1cccc(C(=O)N/N=C/c2ccccn2)c1	STAT1 act 136
C/C(=N\NC(=O)CCCOc1ccc(Cl)cc1C)c1ccc(C)o1	none
COc1cc(NC(=O)c2cccs2)c(C(=O)OCC(=O)c2cc(C)n(-c3ccccc3)c2C)cc1OC	STAT3 blocker 70, STAT1 inh 36
O=c1c(-c2cc3ccccc3o2)[n+]([O-])c2ccccc2n1OCc1ccccn1	STAT1 act 142
Cc1ccc(NC2c3ncccc3C(=O)N2Cc2ccco2)c(C)c1 (stereo unspecified)	none
O=C(COC(=O)c1cccc(NS(=O)(=O)/C=C/c2ccccc2)c1)Nc1ccccc1OC(F)F	none
COc1ccc(-c2nsc3c(N4CCCCC4C)ncnc23)cc1 (stereo unspecified)	STAT3 blocker 98.7, STAT1 inh 80.6 (no result: KCC2 mod)
O=C(CCc1nc2ccccc2c(=O)[nH]1)OCC(=O)N1CCc2ccccc21	none
Cc1ccc2nc(-c3ccc(NC(=S)NC4CC(C)(C)NC(C)(C)C4)cc3)sc2c1	STAT1 act 135
O=C1c2ccccc2-c2nc3ccccc3nc21	STAT1 act 132.1
